In brackets after ≈: the same amount, converted by molar mass. Activity calls are given as the source filed them. The calls are words filed in the database; no cut-off is given here.
What was measured:
[1] = test system: Radical scavenging activity; assay: Antioxidant activity assessed as DPPH radical scavenging activity at 6 uM after 30 mins; type: functional
Procedure, shortened: (§1)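 Samples in EtOH (100 µL) mixed with 25 µL of 1 mM DPPH in EtOH plus 75 µL EtOH, then shaken briefly. Kept 30 min at room temperature in the dark. Absorbance read at 517 nm. % scavenging calculated against control, with blank and sample-blank corrections.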

[2] = test system: Radical scavenging activity; assay: Antioxidant activity assessed as DPPH radical scavenging activity at 23 uM after 30 mins; type: functional; procedure, shortened: as §1
[3] = test system: Radical scavenging activity; assay: Antioxidant activity assessed as DPPH radical scavenging activity at 58 uM after 30 mins; type: functional; procedure, shortened: as §1
[4] = test system: Radical scavenging activity; assay: Antioxidant activity assessed as DPPH radical scavenging activity at 115 uM after 30 mins; type: functional; procedure, shortened: as §1
[5] = test system: Radical scavenging activity; assay: Antioxidant activity assessed as DPPH radical scavenging activity at 230 uM after 30 mins; type: functional; procedure, shortened: as §1
[6] = ABTS radical scavenging activity assessed as trolox equivalents by TEAC assay; type: physicochemical
Procedure, shortened: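 ABTS radical cation made by passing ABTS in PBS through manganese dioxide, then filtered (0.2 µm). Diluted in 5 mM PBS pH 7.4 to A734 0.700 and preincubated 2 h at room temperature. 1 mL radical mixed with 200 µL ethanolic sample, vortexed 30 s, centrifuged. A734 of lower phase read exactly 2 min after mixing. PBS and ethanol blanks included. Trolox standards used; value is mM Trolox equivalent to 1.0 mM compound.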

[7] = Superoxide radical scavenging activity assessed as trolox equivalents by photochemiluminescence assay
Procedure, shortened: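 Photochemiluminescence with luminol acting as photosensitizer and detection reagent, generating superoxide. Mix of 2.29 mL reagent 1 (solvent/diluent), 200 µL buffer reagent, 25 µL photosensitizer and 10 µL sample in ethanol or Trolox standard in water. Antioxidant capacity taken from the integral under the curve and expressed as Trolox equivalents.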

[8] = Antioxidant activity assessed as inhibition of FeSO4-induced lipid peroxidation at 8 uM by TBARS assay; type: functional
Procedure, shortened: (§2)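 Linolenic acid methyl ester oxidized under FeSO4 catalysis in 50 mM phosphate buffer pH 7.2 at 50 °C. BHT in ethanol added to stop further oxidation. TBARS developed with trichloroacetic and thiobarbituric acid, 60 °C for 30 min. Read A532 minus A600 background. % inhibition calculated versus uninhibited control, with blank and sample-blank corrections.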

[9] = Antioxidant activity assessed as inhibition of FeSO4-induced lipid peroxidation at 16 uM by TBARS assay; type: functional; procedure, shortened: as §2
[10] = Antioxidant activity assessed as inhibition of FeSO4-induced lipid peroxidation at 33 uM by TBARS assay; type: functional; procedure, shortened: as §2
[11] = Antioxidant activity assessed as inhibition of FeSO4-induced lipid peroxidation at 82 uM by TBARS assay; type: functional; procedure, shortened: as §2
[12] = Antioxidant activity assessed as inhibition of FeSO4-induced lipid peroxidation at 164 uM by TBARS assay; type: functional; procedure, shortened: as §2
[13] = Cytotoxicity against human HM02 cells; type: functional
Procedure, shortened: (§3)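 Cytotoxicity tested on HM02 gastric adenocarcinoma, HepG2 hepatocellular carcinoma and MCF7 breast adenocarcinoma lines following NCI standards.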

[14] = test system: HepG2; assay: Cytotoxicity against human HepG2 cells; type: functional; procedure, shortened: as §3
[15] = test system: MCF7; assay: Cytotoxicity against human MCF7 cells; type: functional; procedure, shortened: as §3
[16] = test system: HepG2; assay: Cytotoxicity against human HepG2 cells at 10 ug/ml; type: functional; settings: read-out: GI
[17] = test system: Priestia megaterium; assay: Antimicrobial activity against Bacillus megaterium at 50 ug/disk by agar diffusion assay; type: functional, organism-based
Procedure, shortened: (§4)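 Agar diffusion assay with discs loaded at 50 µg/disk, run against the bacteria, fungi and the green microalga Chlorella fusca.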

[18] = test system: Escherichia coli; assay: Antimicrobial activity against Escherichia coli at 50 ug/disk by agar diffusion assay; type: functional, organism-based; procedure, shortened: as §4
[19] = test system: Microbotryum violaceum; assay: Antimicrobial activity against Microbotryum violaceum at 50 ug/disk by agar diffusion assay; type: functional, organism-based; procedure, shortened: as §4
[20] = test system: Aspergillus pseudoglaucus; assay: Antimicrobial activity against Eurotium repens at 50 ug/disk by agar diffusion assay; type: functional, organism-based; procedure, shortened: as §4
[21] = test system: Mycotypha microspora; assay: Antimicrobial activity against Mycotypha microspora at 50 ug/disk by agar diffusion assay; type: functional, organism-based; procedure, shortened: as §4
[22] = test system: [Chlorella] fusca; assay: Antimicrobial activity against 'Chlorella' fusca at 50 ug/disk by agar diffusion assay; type: functional, organism-based; settings: Scenedesmus fuscus; procedure, shortened: as §4
[23] = target: Human immunodeficiency virus type 1 reverse transcriptase (Human immunodeficiency virus 1) (UniProt Q72547); assay: Inhibition of HIV1 reverse transcriptase at 66 ug/ml by ELISA
Procedure, shortened: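 HIV-1 RT activity inhibition measured by ELISA with the test compound at 66 µg/mL.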

[24] = test system: Radical scavenging activity; assay: Antioxidant activity assessed as DPPH radical scavenging activity at 12 uM after 30 mins; type: functional; procedure, shortened: as §1

C/C(=C/CC/C(C)=C/CC/C(C)=C/C(=O)C/C(C)=C/Cc1cc(O)cc(C)c1O)CO
Activity [1]: 8% | Activity [2]: 25.1% | Activity [3]: 64.8% | Activity [4]: 96.1% | Activity [5]: 96.4% | Activity [6]: 0.09 mmol/L | Activity [7]: 0.59 mmol/L | inhibition [8]: 10.6% | inhibition [9]: 14.8% | inhibition [10]: 32.1% | inhibition [11]: 67.2% | inhibition [12]: 73.7% | GI50 [13]: 2.3 µg/mL (≈ 5.39 µM) | LC50 [13]: > 10 µg/mL | TGI [13]: 7.4 µg/mL (≈ 17.3 µM) | GI50 [14]: 7.1 µg/mL (≈ 16.6 µM) | LC50 [14]: > 10 µg/mL | TGI [14]: > 10 µg/mL | GI50 [15]: 2.2 µg/mL (≈ 5.16 µM) | LC50 [15]: > 10 µg/mL | TGI [15]: 5.1 µg/mL (≈ 12 µM) | inhibition of growth at 10 µg/mL [16]: 86% | Activity [17]: inactive | Activity [18]: inactive | Activity [19]: inactive | Activity [20]: inactive | Activity [21]: inactive | Activity [22]: inactive | Activity [23]: inactive | Activity [24]: 12.3%

— ChEMBL document CHEMBL1146554, “Antioxidative meroterpenoids from the brown alga Cystoseira crinita” (J Nat Prod, 2003)
